Assay results as given in the M2OR odorant receptor database.

How the values were obtained:
Conditions in all cases: stereoisomer not certain
OR10J5 (Homo sapiens) = biological target: T1, OR10J5 (Homo sapiens) (UniProt Q8NHC4)
T1 sequence (whole entry): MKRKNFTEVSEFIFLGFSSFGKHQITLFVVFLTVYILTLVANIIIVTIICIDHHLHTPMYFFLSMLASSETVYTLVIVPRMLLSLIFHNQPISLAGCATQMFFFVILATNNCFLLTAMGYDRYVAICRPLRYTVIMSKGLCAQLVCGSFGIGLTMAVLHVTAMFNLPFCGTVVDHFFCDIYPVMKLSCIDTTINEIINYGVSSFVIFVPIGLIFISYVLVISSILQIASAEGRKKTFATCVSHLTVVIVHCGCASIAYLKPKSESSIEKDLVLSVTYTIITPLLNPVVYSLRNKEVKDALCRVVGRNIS
Outline: (§1)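 Each entry records the cell line, G-protein, co-transfected protein and tags used. Methods varied with the source, often transient luciferase assays in mammalian cell lines. A receptor–molecule pair is called responsive (active) if the original authors judged its signal statistically different from baseline and non-responsive (inactive) otherwise.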

OR10G2 (Homo sapiens) = biological target: T2, OR10G2 (Homo sapiens) (UniProt Q8NGC3)
T2 sequence (whole entry): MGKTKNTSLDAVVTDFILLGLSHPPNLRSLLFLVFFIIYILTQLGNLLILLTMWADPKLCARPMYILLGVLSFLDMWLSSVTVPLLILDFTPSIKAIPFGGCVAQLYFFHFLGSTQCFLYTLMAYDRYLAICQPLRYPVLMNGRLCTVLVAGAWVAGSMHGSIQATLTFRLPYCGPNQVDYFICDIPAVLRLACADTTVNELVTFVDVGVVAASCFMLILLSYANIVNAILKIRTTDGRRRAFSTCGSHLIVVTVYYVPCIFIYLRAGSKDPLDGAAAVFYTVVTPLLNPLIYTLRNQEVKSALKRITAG
Outline: as §1

OR10G3 (Homo sapiens) = biological target: T3, OR10G3 (Homo sapiens) (UniProt Q8NGC4)
T3 sequence (whole entry): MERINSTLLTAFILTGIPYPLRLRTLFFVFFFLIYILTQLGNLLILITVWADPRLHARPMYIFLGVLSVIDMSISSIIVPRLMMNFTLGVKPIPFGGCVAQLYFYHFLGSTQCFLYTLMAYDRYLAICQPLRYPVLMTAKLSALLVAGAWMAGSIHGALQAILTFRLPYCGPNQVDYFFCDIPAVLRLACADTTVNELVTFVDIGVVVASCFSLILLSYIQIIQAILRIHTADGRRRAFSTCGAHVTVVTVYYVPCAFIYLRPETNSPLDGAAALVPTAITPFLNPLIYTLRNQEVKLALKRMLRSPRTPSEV
Outline: as §1

OR10G4 (Homo sapiens) = biological target: T4, OR10G4 (Homo sapiens) (UniProt Q8NGN3)
T4 sequence (whole entry): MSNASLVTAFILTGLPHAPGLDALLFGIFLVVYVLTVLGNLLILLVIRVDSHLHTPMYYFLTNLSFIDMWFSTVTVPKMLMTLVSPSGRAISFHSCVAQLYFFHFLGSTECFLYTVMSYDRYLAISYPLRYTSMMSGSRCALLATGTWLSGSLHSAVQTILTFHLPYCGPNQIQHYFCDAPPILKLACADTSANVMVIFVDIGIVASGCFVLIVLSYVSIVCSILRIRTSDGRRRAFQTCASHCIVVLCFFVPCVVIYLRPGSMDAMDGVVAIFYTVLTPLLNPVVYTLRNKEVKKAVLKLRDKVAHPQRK
Outline: as §1

OR10G6 (Homo sapiens) = biological target: T5, OR10G6 (Homo sapiens) (UniProt Q8NH81)
T5 sequence (whole entry): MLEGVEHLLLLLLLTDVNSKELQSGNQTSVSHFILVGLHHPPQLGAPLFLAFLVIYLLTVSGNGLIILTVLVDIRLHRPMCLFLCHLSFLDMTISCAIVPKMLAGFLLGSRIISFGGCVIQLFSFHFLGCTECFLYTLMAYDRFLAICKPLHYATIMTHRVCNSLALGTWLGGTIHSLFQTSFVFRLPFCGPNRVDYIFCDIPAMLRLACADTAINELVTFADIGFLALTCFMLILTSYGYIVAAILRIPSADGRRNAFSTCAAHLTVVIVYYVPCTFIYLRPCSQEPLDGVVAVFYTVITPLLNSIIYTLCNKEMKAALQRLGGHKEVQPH
Outline: as §1

OR10G7 (Homo sapiens) = biological target: T6, OR10G7 (Homo sapiens) (UniProt Q8NGN6)
T6 sequence (whole entry): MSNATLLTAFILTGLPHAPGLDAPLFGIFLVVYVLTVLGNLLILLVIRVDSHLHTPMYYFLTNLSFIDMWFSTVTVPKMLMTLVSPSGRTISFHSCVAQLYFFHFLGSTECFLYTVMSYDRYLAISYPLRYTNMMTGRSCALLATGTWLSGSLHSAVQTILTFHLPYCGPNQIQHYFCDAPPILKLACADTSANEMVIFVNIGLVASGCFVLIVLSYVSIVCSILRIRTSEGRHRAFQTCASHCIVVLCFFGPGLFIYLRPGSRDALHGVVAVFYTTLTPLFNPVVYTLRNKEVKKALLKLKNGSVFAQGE
Outline: as §1

OR10G8 (Homo sapiens) = biological target: T7, OR10G8 (Homo sapiens) (UniProt Q8NGN5)
T7 sequence (whole entry): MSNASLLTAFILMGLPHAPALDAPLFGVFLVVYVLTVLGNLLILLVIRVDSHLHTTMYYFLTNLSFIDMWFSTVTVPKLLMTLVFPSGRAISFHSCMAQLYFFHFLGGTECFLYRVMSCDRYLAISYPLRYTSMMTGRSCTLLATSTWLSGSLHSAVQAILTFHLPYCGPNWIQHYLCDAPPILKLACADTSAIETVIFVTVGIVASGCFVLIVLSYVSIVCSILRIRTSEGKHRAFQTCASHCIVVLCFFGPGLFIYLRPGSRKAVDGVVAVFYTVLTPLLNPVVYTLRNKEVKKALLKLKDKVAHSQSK
Outline: as §1

OR10G9 (Homo sapiens) = biological target: T8, OR10G9 (Homo sapiens) (UniProt Q8NGN4)
T8 sequence (whole entry): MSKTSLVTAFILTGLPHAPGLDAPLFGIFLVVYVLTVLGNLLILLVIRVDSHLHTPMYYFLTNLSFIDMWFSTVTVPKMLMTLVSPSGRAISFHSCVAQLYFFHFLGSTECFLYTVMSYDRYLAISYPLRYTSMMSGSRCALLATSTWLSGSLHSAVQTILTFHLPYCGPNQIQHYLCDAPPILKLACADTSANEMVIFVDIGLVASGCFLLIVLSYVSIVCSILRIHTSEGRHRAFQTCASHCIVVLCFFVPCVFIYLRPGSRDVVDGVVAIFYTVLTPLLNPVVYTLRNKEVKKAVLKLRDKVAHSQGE
Outline: as §1

OR10H1 (Homo sapiens) = biological target: T9, OR10H1 (Homo sapiens) (UniProt Q9Y4A9)
T9 sequence (whole entry): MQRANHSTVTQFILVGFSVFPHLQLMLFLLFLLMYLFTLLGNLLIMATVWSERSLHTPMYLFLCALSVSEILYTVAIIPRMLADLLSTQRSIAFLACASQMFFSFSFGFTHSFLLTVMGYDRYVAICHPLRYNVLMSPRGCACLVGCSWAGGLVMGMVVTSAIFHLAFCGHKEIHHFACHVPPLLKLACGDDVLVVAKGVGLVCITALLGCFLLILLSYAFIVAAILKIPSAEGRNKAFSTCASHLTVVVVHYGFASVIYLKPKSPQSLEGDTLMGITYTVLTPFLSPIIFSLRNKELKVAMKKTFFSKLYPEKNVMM
Outline: as §1

OR10H2 (Homo sapiens) = biological target: T10, OR10H2 (Homo sapiens) (UniProt O60403)
T10 sequence (whole entry): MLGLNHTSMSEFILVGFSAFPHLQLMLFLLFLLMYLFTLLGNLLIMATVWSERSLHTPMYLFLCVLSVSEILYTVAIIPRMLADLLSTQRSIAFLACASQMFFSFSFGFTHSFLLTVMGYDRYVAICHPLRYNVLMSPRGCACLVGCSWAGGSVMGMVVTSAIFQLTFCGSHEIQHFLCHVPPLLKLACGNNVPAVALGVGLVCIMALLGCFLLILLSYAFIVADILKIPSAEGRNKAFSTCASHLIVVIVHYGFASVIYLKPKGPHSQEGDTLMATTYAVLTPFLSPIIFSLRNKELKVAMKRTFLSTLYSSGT
Outline: as §1

OR10H3 (Homo sapiens) = biological target: T11, OR10H3 (Homo sapiens) (UniProt O60404)
T11 sequence (whole entry): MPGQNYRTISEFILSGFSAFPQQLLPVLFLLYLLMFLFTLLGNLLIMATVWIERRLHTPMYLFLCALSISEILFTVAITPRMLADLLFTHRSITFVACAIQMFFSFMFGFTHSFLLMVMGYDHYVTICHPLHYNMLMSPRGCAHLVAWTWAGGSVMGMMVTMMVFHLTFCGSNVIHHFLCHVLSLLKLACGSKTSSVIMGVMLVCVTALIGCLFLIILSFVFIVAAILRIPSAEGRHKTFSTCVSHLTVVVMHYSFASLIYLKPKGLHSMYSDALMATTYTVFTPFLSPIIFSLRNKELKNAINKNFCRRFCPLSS
Outline: as §1

OR10H4 (Homo sapiens) = biological target: T12, OR10H4 (Homo sapiens) (UniProt Q8NGA5)
T12 sequence (whole entry): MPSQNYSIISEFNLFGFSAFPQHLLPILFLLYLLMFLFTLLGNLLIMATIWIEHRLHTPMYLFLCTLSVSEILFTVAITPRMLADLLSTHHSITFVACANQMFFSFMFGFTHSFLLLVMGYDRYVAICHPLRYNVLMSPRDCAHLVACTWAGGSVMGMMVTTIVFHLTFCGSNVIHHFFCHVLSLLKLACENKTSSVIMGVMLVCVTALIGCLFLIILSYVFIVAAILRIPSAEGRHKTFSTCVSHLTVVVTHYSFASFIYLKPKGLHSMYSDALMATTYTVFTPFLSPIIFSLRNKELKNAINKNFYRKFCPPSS
Outline: as §1

OR10H5 (Homo sapiens) = biological target: T13, OR10H5 (Homo sapiens) (UniProt Q8NGA6)
T13 sequence (whole entry): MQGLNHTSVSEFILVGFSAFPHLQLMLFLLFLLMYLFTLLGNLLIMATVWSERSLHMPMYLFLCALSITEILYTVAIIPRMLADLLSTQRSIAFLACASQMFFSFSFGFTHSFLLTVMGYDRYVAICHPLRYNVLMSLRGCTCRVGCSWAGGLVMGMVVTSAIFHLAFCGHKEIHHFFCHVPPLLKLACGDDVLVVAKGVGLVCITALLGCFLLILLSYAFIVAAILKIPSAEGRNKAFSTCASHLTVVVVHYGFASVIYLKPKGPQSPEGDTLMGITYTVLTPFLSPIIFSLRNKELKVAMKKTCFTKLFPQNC
Outline: as §1

OR10J1 (Homo sapiens) = biological target: T14, OR10J1 (Homo sapiens) (UniProt P30954)
T14 sequence (whole entry): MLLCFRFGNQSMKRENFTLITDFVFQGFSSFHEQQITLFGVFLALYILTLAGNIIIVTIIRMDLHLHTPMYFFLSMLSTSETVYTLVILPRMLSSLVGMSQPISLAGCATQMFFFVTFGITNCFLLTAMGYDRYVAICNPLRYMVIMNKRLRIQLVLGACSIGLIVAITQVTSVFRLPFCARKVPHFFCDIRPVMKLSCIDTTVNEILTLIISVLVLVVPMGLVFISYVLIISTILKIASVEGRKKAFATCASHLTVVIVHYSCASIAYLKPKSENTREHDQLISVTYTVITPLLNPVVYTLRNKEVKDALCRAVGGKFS
Outline: as §1

OR10J3 (Homo sapiens) = biological target: T15, OR10J3 (Homo sapiens) (UniProt Q5JRS4)
T15 sequence (whole entry): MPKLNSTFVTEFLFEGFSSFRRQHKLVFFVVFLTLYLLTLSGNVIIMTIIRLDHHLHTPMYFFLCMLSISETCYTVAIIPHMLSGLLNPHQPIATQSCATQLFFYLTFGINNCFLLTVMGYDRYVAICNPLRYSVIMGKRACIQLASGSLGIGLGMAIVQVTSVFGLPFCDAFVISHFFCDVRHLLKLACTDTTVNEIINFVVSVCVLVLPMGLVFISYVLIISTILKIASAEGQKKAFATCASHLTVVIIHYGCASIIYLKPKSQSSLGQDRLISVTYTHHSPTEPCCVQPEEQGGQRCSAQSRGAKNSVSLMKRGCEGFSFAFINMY
Outline: as §1

OR10K1 (Homo sapiens) = biological target: T16, OR10K1 (Homo sapiens) (UniProt Q8NGX5)
T16 sequence (whole entry): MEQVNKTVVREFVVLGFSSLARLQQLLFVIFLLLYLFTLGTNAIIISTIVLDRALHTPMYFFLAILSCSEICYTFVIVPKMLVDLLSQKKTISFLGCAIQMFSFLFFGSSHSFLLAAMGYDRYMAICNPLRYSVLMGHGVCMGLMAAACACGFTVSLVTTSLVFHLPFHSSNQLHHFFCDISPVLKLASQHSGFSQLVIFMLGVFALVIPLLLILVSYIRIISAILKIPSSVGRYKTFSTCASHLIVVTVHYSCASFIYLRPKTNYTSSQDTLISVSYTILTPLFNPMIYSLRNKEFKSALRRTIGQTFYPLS
Outline: as §1

OR10P1 (Homo sapiens) = biological target: T17, OR10P1 (Homo sapiens) (UniProt Q8NGE3)
T17 sequence (whole entry): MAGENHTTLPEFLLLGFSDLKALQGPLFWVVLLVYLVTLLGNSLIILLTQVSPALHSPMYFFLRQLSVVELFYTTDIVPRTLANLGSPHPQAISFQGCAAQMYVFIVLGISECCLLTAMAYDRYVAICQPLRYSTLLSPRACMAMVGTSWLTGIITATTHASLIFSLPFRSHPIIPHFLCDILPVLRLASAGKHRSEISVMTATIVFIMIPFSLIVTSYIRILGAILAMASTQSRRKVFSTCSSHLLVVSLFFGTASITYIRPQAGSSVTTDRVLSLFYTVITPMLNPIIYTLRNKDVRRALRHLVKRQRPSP
Outline: as §1

OR10Q1 (Homo sapiens) = biological target: T18, OR10Q1 (Homo sapiens) (UniProt Q8NGQ4)
T18 sequence (whole entry): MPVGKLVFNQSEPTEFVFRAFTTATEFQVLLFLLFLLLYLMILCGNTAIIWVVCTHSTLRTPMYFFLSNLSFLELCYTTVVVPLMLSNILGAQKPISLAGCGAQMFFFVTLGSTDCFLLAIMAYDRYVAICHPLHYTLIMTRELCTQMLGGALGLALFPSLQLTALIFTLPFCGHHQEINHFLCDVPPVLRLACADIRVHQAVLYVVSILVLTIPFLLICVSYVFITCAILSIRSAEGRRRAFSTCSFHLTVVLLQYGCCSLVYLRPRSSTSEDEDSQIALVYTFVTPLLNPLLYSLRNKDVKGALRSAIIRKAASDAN
Outline: as §1

Measured: odorant receptor agonist call

CCC(=O)C(=O)CC
inactive: OR10J5 (Homo sapiens)

CCCCCCCCO
inactive: OR10J5 (Homo sapiens)

CC1=NC(C)C(C)S1 (stereo not drawn)
inactive: all assays above

CCCCCCC=CCCC=O
inactive: all assays above
